# APJ agonist: agonists of human APJ apelin receptor; P35414; CHO-K1 APJ PathHunter beta-arrestin, luminescence; 0% DMSO wells, 100% apelin; activation, % at 20 µM; hit rate 0.11% among 330,000;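 active means activation more than six SD over the plate average, tested at 20 µM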;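 further: 0% = DMSO alone and 100% = apelin-13 at 10 nM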
# Target sequence (P35414 whole entry, looked up): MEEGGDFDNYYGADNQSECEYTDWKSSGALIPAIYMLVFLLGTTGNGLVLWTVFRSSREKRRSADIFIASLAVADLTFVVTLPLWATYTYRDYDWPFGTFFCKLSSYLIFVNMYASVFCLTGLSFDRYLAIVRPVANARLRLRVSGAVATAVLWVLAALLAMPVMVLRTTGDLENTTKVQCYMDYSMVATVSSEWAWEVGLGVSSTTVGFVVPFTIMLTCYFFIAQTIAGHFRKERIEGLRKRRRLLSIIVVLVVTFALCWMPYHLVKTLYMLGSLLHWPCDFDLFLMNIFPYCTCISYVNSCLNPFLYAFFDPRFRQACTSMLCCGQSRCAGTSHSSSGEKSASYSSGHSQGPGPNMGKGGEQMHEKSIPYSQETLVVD
#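 Assay system – PathHunter CHO-K1 APJ (AGTRL-1) beta-arrestin reporter cells · Compound – one dose, 20 µM compound, 1% DMSO · Timing – compound 90 min 25 °C, reagent 1 h · Measured by – luminescence from split beta-galactosidase complementation, Galacton Star/Emerald II substrate · Measure – beta-arrestin recruitment to APJ as agonist activity, luminescent signal · Benchmarks – DMSO vs Apelin-13 10 nM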
# CXCR6 block: CXCR6 (human) receptor inhibition. O00574. CHO-K1 PathHunter CXCR6 beta-arrestin, luminescence. inhibition, % at 20 µM. hit rate 0.36% among 360,000. AID 602244; in the data active means inhibition above about 34%, passing the limit was not always enough;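 further: antagonist mode with CXCL16 agonist at 10 nM final; 0% = 10 nM CXCL16 with DMSO and 100% = unstimulated wells without agonist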
# EBI2 antag: blocks human EBI2 receptor beta-arrestin signaling. AID 651636. inhibition, % at 5 µM. hit rate 0.81% among 360,000. EBI2 beta-arrestin recruitment, luminescence, 7a,25-OHC stimulated; in the data active means inhibition above about 38%;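 further: enzyme fragment complementation signal reports receptor beta-arrestin coupling in cells; 0% = agonist plus DMSO wells and 100% = wells without agonist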
# H9c2 TAG inh: inhibitors of triacylglycerol accumulation | H9c2 cells, Nile Red lipid (TAG) fluorescence; cells loaded with 200 µM oleic acid | inhibition, % at 12.5 µM | hit rate 0.66% among 230,000 | AID 651582;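 active means pattern-corrected inhibition of lipid staining of at least 50% with the nuclear-stain viability signal not falling by more than 50%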;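 further: 0% = DMSO wells and 100% = triacsin C control wells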
# APJ antagonist: antagonists of human APJ apelin receptor | P35414 | CHO-K1 APJ beta-arrestin complementation, luminescence | inhibition, % at 20 µM | hit rate 0.32% among 330,000;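 active means inhibition above about 40% at 20 µM, limit read from the data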;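 further: cells challenged with 10 nM apelin-13 agonist together with compound; plate controls were apelin-13 plus DMSO wells for no effect and DMSO wells lacking apelin-13 for full effect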
# CCR6 antag: antagonists of human CCR6 receptor; P51684; CHO-K1 CCR6 PathHunter beta-arrestin, luminescence, CCL20-stimulated; inhibition, % at 20 µM; hit rate 0.49% among 340,000; AID 493098;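 active means compounds whose inhibition of the agonist-driven luminescence signal at 20 µM reaches about 50%, limit read from the data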;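 further: cells stimulated with CCL20 at 14 nM final; plate controls were DMSO with CCL20 for no effect and DMSO without agonist for full effect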
# * = called active by the depositor; / = not tested or not shown; ! = not confirmed by another sample. An excerpt weighted towards active compounds, which were near 1.9% of everything screened.
SMILES,APJ agonist,CXCR6 block,EBI2 antag,H9c2 TAG inh,APJ antagonist,CCR6 antag
O=C1c2sc3nc4ccccc4n3c2C(=O)N1c1ccccc1Cl,-4.6,38.4*,9.1,-7.1,-2.3,47.4
COc1ccc(CCC(=O)N2CCN(S(=O)(=O)c3cccs3)CC2)cc1,-7.3,-5.5,37.7,1.5,14.2,11.0
C(=N\Nc1nc2ccccc2s1)/c1ccccn1,-2.3,/,/,/,33.9,76.9*
CC(C)N1C(=O)/C(=C/c2nc3ccccc3c(=O)n2-c2ccccc2)c2ccccc21,-1.2,13.3,56.0*,-18.0,30.6,11.2
CCCCn1c(=N)n(CC(=O)c2ccc(Br)s2)c2ccccc21,-2.1,-0.3,11.8,70.0*,-7.4,8.3
CCOc1ccc(OCc2ccc(C(=O)NN=Cc3ccc[nH]3)cc2)cc1,2.5,-2.0,6.6,60.3*,-27.0,-11.1
COc1ccc(NC(=O)/C(Cl)=C(/Cl)S(=O)(=O)Cc2ccc(C)cc2)cn1,/,48.4*,70.2*,99.4,/,57.5*
CN(C)C(=O)c1ccc(NC(=O)c2cccc(S(=O)(=O)N3CCN(Cc4ccccc4)CC3)c2)cc1,/,-4.7,-23.3,-24.3,/,2.0
CN(C)C(CNC(=O)CCNC(=O)c1ccc(Cl)cc1)c1ccco1 (centres undefined),-1.9,-9.9,5.6,-3.7,-11.9,-3.3
CCC(C)(C)NC(=O)C(c1ccc(OC)cc1)N(C(=O)CCC(=O)Nc1cc(C)on1)C1CC1 (centres undefined),-3.2,-0.5,0.2,/,3.5,19.1
Cc1cc(=O)n(C(C)Cc2ccccc2)n1C(C)Cc1ccccc1 (centres undefined),/,-8.7,0.9,-14.3,/,11.3
O=C(CNCc1ccccn1)N1CCc2ccccc2C1,-3.5,-8.3,0.9,7.2,-20.9,9.2
C=C(C)c1cccc(C(C)(C)NC(=O)Nc2ccc(OC)cc2)c1,-1.6,6.7,-0.4,/,-2.6,-4.9
NS(=O)(=O)c1ccc(N=Nc2c(-c3ccccc3)[nH]n(-c3nc(-c4ccccc4)cs3)c2=O)cc1,-2.1,43.7*,2.3,/,32.4,49.2
CC(=O)CC1OC(=O)C(Br)=C1NCc1ccccc1 (centres undefined),-5.1,31.5,11.3,/,39.8,61.2*
CC1(C)CNc2cc([N+](=O)[O-])ccc2S1,-0.3,9.5,4.9,-0.7,7.1,22.4
COc1ccc(NC(=O)COC(=O)CCc2nc3ccccc3c(=O)[nH]2)cc1Cl,-4.4,-3.6,4.7,-2.9,-6.4,6.9
O=c1c2ccccc2ncn1Cc1ccc(Cl)c(Cl)c1,-0.4,1.7,-1.6,-4.0,-10.0,12.2
Nc1nonc1-n1nnc(C(=O)N/N=C/c2ccc(OCc3ccccc3)cc2)c1CNc1ccccc1,-3.4,10.5,3.9,/,-14.3,-19.3
C#CC(=O)N(c1ccc(OC)cc1OC)C(C(=O)NC1CCCC1)c1cccs1 (centres undefined),3.3,-0.2,39.7,42.6,-13.1,5.1
COc1ccc(OC)c2c1C(=O)C(Cl)=C(Cl)C2=O,-2.9,102.1*,20.6,83.7,27.4,105.0*
COC1=C(Br)C(=O)c2nc(C)ccc2C1=O,/,43.5*,-20.6,4.6,/,/
COc1ccc2cc(/C=C/C(=O)N3CCN(CC(=O)N4CCCCCC4)CC3)ccc2c1,1.6,-1.9,60.5*,/,0.6,0.2
Cc1ccc2c(c1)C(=O)C(=O)N2CCOc1ccccc1,-6.9,12.3,-9.3,43.1,9.6,51.3*
CC1CCCC(NC(=O)C2COc3ccccc3O2)C1C (centres undefined),-4.3,-1.0,33.7,-4.3,8.2,6.2
O=C1NC[C@@H](c2ccccc2)OC(=O)[C@@H](Cc2ccc(F)cc2)CC/C=C/C[C@@H]1CC(=O)N(CCO)Cc1ccccc1,/,56.4*,21.5,-1.7,/,49.9
O=c1c2c(-c3ccccc3)csc2nc2c3ccccc3c(NCCN3CCOCC3)nn12,/,-3.0,11.9,100.5*,/,21.4
Cc1ccc2c(C)c(C(=O)N3CCN(c4cnccn4)CC3)oc2c1C,4.8,-15.4,31.7,8.5,19.2,7.0
CN(C)CCCN1c2ccccc2Sc2ccc(Cl)cc21,8.1,0.7,2.9,50.3*!,21.3,16.9
COc1cc(N=C2C(=O)N3c4c(cccc42)C(C)=CC3(C)C)cc(OC)c1,-5.6,13.6,-13.1,/,13.1,61.3*
